Source: PubChem BioAssay (several laboratories)
RGS4 block – inhibitors of human RGS4 | P49798 | HEK293 M3R/RGS4 inducible, Fluo-4 calcium flux; active compounds read high; triggered by carbachol at its EC20 | B-score at 10 µM | 310,000 tested, 0.45% active | AID 463165;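 active means B-score, a plate-corrected calcium signal, over three deviations above library mean, with baseline fluorescence within five deviations of library mean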;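 further: RGS4 expression induced by doxycycline in cells with stable M3 receptor; B-score is computed from the integrated fluorescence ratio over baseline after carbachol; higher B-score means a larger calcium signal and so more RGS4 inhibition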
MrgX1 agonist – activates human MrgX1 receptor signaling; Q96LB2; MrgX1-HEK293 cells, Fluo-4 calcium fluorescence, agonist mode; active compounds read high; B-score at 10 µM; 310,000 tested, 0.44% active; AID 588627;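 active means calcium response B-score plate-corrected fluorescence ratio at least 3 library SD, with starting fluorescence B-score inside 5 SD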
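Material: MrgX1-expressing HEK293 cells / Dosing: compound as first of three additions / Incubation: overnight seeding, then 1 h dark dye loading / Signal: Fluo-4 NW calcium fluorescence / Evaluation: B-scored fluorescence response ratio / Benchmarks: positive and negative control wells on each plate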
MrgX1 allo act – allosterically activates human MrgX1 receptor signaling; MrgX1-HEK293, Fluo-4 calcium flux, FDSS; active compounds read high; Q96LB2; B-score at 10 µM; 310,000 tested, 0.63% active; AID 588675;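 active means plate-corrected calcium response at least 3 library SD above typical, normal starting fluorescence, not activating the receptor alone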;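 further: compound read alongside a low EC10 to EC30 dose of BAM8-22 agonist; peak minus trough fluorescence over baseline measured at the second addition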
Cl transport mod – modulates chloride dependent transport by human KCC2. KCC2 cells, thallium flux FluoZin-2 fluorescence. B-score of Tl+ flux slope (higher = more flux/activation; lower = inhibition) at 10 µM. 190,000 tested, 2.2% active. AID 1456;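 active means thallium flux slope and its plate-corrected score both differing from the plate sample mean at a set confidence after two filtering rounds, in either direction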;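 further: slope of fluorescence scaled to starting intensity during 10 to 20 s after thallium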
Target sequence (Q9H2X9 whole entry, looked up): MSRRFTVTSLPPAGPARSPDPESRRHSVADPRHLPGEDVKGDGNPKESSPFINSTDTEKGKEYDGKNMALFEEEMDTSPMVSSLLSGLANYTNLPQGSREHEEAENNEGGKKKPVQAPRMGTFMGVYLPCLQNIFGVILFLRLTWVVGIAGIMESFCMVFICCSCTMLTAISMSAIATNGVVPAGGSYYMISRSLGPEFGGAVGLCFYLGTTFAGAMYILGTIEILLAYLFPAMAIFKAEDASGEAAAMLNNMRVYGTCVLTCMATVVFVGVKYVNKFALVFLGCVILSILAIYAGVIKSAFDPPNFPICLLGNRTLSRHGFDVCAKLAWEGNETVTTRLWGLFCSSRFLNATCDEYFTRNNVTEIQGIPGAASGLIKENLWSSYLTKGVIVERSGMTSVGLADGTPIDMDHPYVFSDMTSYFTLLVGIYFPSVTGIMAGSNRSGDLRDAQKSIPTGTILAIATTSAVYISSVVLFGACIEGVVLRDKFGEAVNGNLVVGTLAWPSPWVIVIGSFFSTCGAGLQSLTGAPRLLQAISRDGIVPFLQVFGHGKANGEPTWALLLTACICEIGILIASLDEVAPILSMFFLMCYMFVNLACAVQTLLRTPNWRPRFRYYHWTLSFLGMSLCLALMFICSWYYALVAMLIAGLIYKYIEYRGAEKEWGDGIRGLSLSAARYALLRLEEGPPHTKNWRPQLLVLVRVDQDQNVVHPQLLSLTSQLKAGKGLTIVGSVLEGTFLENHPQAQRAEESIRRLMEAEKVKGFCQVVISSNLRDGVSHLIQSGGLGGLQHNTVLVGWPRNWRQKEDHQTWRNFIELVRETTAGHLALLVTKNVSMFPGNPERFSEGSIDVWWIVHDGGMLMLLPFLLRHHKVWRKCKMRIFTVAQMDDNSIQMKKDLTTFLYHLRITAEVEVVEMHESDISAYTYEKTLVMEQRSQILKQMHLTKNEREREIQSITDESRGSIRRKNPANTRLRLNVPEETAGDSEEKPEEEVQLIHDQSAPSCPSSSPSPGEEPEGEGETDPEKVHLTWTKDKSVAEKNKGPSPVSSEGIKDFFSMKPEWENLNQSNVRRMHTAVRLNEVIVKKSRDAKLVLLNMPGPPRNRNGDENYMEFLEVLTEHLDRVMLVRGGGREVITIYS
RGS4 act – potentiators or activators of RGS4; HEK293 M3R/inducible RGS4, carbachol calcium flux Fluo4; active compounds read low; B-score at 10 µM; 310,000 tested, 0.92% active;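 active means B-score of the integrated calcium signal more than 4 SD below the library mean, with starting fluorescence not abnormally high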;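 further: negative B-score means reduced calcium response which marks RGS4 activation or potentiation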
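Material: Inducible-RGS4 HEK293 cells carrying M3 receptor; also added: carbachol at ECmax as muscarinic agonist stimulus; incubation: compound preincubation 20 min at room temperature before agonist; signal: Fluo4-AM (2 µM) calcium-flux fluorescence, kinetic read; measure: integrated calcium ratio converted to B score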
MrgX1 antagonist – antagonists of human MrgX1 receptor; MRGX1-HEK293 calcium flux, Fluo-4, BAM8-22 antagonism; active compounds read low; B-score at 10 µM; 310,000 tested, 1.3% active; AID 588676;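 active means calcium-response B-score plate-corrected more than 3 library SD below zero, starting fluorescence within 5 deviations, no agonist response on first addition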;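 further: peak minus trough fluorescence over baseline after final BAM8-22 challenge near maximal dose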
RGS4 block valid – RGS4 inhibitor validation | 1,700 tested, 65% active | calcium response, % at 10 µM | HEK293 M3R/RGS4, carbachol calcium Fluo-4 fluorescence; carbachol added at its EC20; 0 = buffer wells, 100 = carbachol control | AID 492999 | shares compounds with RGS4 block;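 active means duplicate-averaged calcium response above the buffer-only control mean plus 5 SD of those controls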;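 further: integrated fluorescence ratio F max minus min over baseline F0; higher response in RGS4-induced cells means RGS4 inhibition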
M3R Ca ctr – counter-screen for RGS4 inhibitors: effect in non-induced cells; shares compounds with RGS4 block; HEK293 M3R non-induced, carbachol calcium Fluo-4; submaximal (EC20) carbachol stimulus; buffer wells 0%, carbachol control wells 100%; activity (percent), % at 10 µM; 1,900 tested, 20% active; call rule not given here;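 further: RGS4 induction absent so cells express M3R without RGS4; higher means more calcium signal and flags a non-specific hit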
M3R basal Ca ctr – second RGS4 inhibitor counter-screen in uninduced cells lacking carbachol. HEK293 M3R/RGS4 non-induced, Fluo-4 calcium, no carbachol; normalised: buffer wells 0%, carbachol wells 100%. 1,900 tested, 22% active. calcium response (agonist-mode artifact), % at 10 µM. shares compounds with RGS4 block. AID 493001;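 active means duplicate-averaged calcium rise in uninduced cells above buffer wells' mean plus 5 SD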
Large screens that a line does not name were inactive (follow-up assays come after a bar, where shown). Only some compounds are listed: those with a hit (about 4.7% of all), similar ones and a draw of the others.

Cc1ccc([N+](=O)[O-])cc1N(CC(=O)Nc1ccc(S(=O)(=O)Nc2cccc(C(F)(F)F)c2)cc1)S(C)(=O)=O	RGS4 block 7.2 | RGS4 block valid 22% | M3R Ca ctr inactive | M3R basal Ca ctr inactive
COc1cc(F)ccc1S(=O)(=O)NCc1cccnc1	none (no result: Cl transport mod)
CCCCCCNC(=O)c1cn(CC)c2cc(N3CCN(C)CC3)c(F)cc2c1=O	none (no result: Cl transport mod)
COc1ccc(CCNC(=O)CCCn2ncn3c(cc4occc43)c2=O)c(OC)c1	none (no result: Cl transport mod)
COc1cccc2sc(NNC(=O)C3=COCCO3)nc12	none
N=C1/C(=C\c2ccc(-c3cccc(Cl)c3)o2)C(=O)N=C2SC=C(c3ccccc3)N12	none
O=C(NC(=S)Nc1ccccc1N1CCOCC1)c1ccc([N+](=O)[O-])cc1	none
CCCCC1=CC2=C(c3ccco3)C(=O)C(C)(OC(=O)c3ccc(OC)cc3)C(=O)C2=CN1C1CCCCC1 (centres undefined)	none | RGS4 block valid inactive | M3R Ca ctr inactive | M3R basal Ca ctr inactive
O=C(CN1C(=O)S/C(=C\C=C\c2ccccc2)C1=O)N1CCOCC1	RGS4 block 8.5 | RGS4 block valid 9.5% | M3R Ca ctr inactive | M3R basal Ca ctr inactive
COC(=O)CCCCC1SCC(NC(=O)OC)C1NC(=O)OC (centres undefined)	none
COc1c(/C=C2\SC(=Nc3ccccc3Cl)NC2=O)cccc1[N+](=O)[O-]	RGS4 block 8.51 (no result: Cl transport mod) | RGS4 block valid 33.5% | M3R Ca ctr 69.5% | M3R basal Ca ctr inactive
CNC(=O)c1nnsc1S(=O)c1ccc(Cl)cc1 (centres undefined)	RGS4 block 7.3 (no result: MrgX1 agonist, MrgX1 allo act, MrgX1 antagonist) | RGS4 block valid 29.5% | M3R Ca ctr inactive | M3R basal Ca ctr 13.5%
CCN1CCN(c2nc3c(c(=O)[nH]c(=O)n3C)n2Cc2ccccc2)CC1	none (no result: Cl transport mod)
O=[N+]([O-])c1cc(C(F)(F)F)ccc1NCCc1c[nH]c2ccc(O)cc12	RGS4 block 12.6 (no result: Cl transport mod) | RGS4 block valid 20.0% | M3R Ca ctr inactive | M3R basal Ca ctr inactive
O=C(CSc1nc(O)c(C2CCCCC2)c(=O)[nH]1)Nc1ccc(F)cc1	none (no result: Cl transport mod)
S=C(NCCc1ccccn1)Nc1ccc(Cl)c(Cl)c1	none
COC(=O)c1ccc(NC2(C#N)C(=O)Nc3ccccc32)cc1 (centres undefined)	none
c1ccc(-c2nnc(-c3ccco3)n2-c2ccccc2)cc1	none
O=C(N/N=C/c1c[nH]c2ccccc12)C1CC1c1ccccc1 (centres undefined)	RGS4 block 5.58 | RGS4 block valid 9.5% | M3R Ca ctr 36.0% | M3R basal Ca ctr 11.0%
CCOC(=O)C1CCN(C(=O)CN2C(=O)C(C(C)C)Oc3ccccc32)CC1 (centres undefined)	none (no result: Cl transport mod)
CCCCC1=CC2=C(c3ccco3)C(=O)C(C)(OC(=O)c3ccc(OC)cc3)C(=O)C2=CN1Cc1ccccc1 (centres undefined)	MrgX1 antagonist -5.36 | RGS4 block valid inactive | M3R Ca ctr inactive | M3R basal Ca ctr inactive
Cc1ccc(Nc2nc(-c3ccccc3)c(CC(=O)O)s2)cc1	none
O=C(COc1ccccc1)NC1CCN(Cc2ccccc2)CC1	none
O=C1CC(N2CCN(c3ccccc3)CC2)C(=O)N1c1cccc(Br)c1 (centres undefined)	none (no result: Cl transport mod)
O=C(NC(=S)N1CCN(C/C=C/c2ccccc2)CC1)c1cccnc1	none
O=C1NC2(CCN(Cc3ccccc3)CC2)Oc2ccccc21	none
COc1ccc(-n2c(SCC(=O)Nc3nccs3)nc3c(c2=O)SCC3)cc1	none
CN(C)/N=C/C=C1\CC/C(=C\c2ccc(F)c(F)c2)C1=O	none (no result: Cl transport mod) | M3R Ca ctr inactive | M3R basal Ca ctr 16.0%
O=C(/C=C/c1ccc(NC(=O)c2ccccc2-c2ccccc2C(=O)O)cc1)c1ccccc1	RGS4 block 27.9 (no result: Cl transport mod) | RGS4 block valid 60.5% | M3R Ca ctr inactive | M3R basal Ca ctr 13.0%
CCOC(=O)C1=C(CC)Nc2ccccc2N=C1NC(=O)c1ccc(S(=O)(=O)N2CCCC2)cc1	none
Nc1c(C(=O)c2ccccc2)sc2c1c(=O)[nH]c(=O)n2-c1ccccc1	none | M3R Ca ctr 37.5% | M3R basal Ca ctr inactive
COc1cccc(CN2CC(C(=O)NC3CCC(O)CC3)CCC2=O)c1 (centres undefined)	none (no result: Cl transport mod)
COc1ccc(CC(C(=O)Nc2ccc(OC)cc2)c2nn[nH]n2)cc1 (centres undefined)	none (no result: Cl transport mod)
COc1ccccc1/C=C/C(=O)NCC(=O)n1nc(C)cc1C	none
CC(=O)Oc1ccc2ccccc2c1C(NC(=O)Cc1ccccc1)c1ccc(Cl)cc1 (centres undefined)	MrgX1 antagonist -5.92 | M3R Ca ctr inactive | M3R basal Ca ctr inactive
COCCN=C1Sc2nc3cc(C)c(C)cc3cc2CN1Cc1cccs1	none
CSc1nc2c(C)c(C)c(C)c(C)c2[nH]1	none (no result: Cl transport mod)
Cc1ccc(-c2cc(C(=O)N/N=C/c3c[nH]c4ccccc34)[nH]n2)cc1	none (no result: MrgX1 agonist, MrgX1 allo act, MrgX1 antagonist) | RGS4 block valid inactive | M3R Ca ctr inactive | M3R basal Ca ctr inactive
COc1ccc(-c2csc(Nc3ccc(S(=O)(=O)Nc4cc(OC)nc(OC)n4)cc3)n2)cc1	RGS4 block 5.71 | RGS4 block valid 18.0% | M3R Ca ctr inactive | M3R basal Ca ctr inactive
CC1=NN(c2ccc(C)c(C)c2)C(=O)C1C(c1cccc(O)c1)C1C(=O)N(c2ccc(C)c(C)c2)N=C1C (centres undefined)	RGS4 block 15.4 | RGS4 block valid 13.5% | M3R Ca ctr inactive | M3R basal Ca ctr inactive
CCOc1ccc(S(=O)(=O)N(C)CC(=O)NC2CCCC2)cc1	none (no result: Cl transport mod)
